High-throughput results: PubChem BioAssay, several laboratories
VLA-4 inh: inhibition in a human VLA-4 binding assay | inhibition, % (about 7 µM as worked out from the volumes in the protocol) | VLA-4 expressing cells, ligand binding flow cytometry | 0.2% of 330,000 active | P13612; in the data active = inhibition above about 50%
TAAR1 agonist: human TAAR1 agonism. activation, % at 3 µM. 0.99% of 360,000 active. AID 624467. CHO RD-HGA16 TAAR1, Fluo-8 calcium fluorescence; vehicle wells 0%, saturating PEA agonist 100%;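 active = activation above the mean activation of all test compounds in the run plus 3 SD, cut at about 38% in these data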
Target sequence (Q96RJ0 whole entry, looked up): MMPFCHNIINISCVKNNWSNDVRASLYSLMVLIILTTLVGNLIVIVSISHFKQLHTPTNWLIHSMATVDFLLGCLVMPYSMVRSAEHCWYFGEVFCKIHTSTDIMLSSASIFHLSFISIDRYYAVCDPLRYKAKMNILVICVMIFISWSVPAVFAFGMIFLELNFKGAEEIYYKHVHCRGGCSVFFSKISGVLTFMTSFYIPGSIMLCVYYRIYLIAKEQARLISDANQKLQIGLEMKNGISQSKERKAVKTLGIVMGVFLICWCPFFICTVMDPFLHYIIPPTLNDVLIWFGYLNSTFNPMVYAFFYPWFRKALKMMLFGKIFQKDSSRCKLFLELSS
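Signal – calcium-sensitive Fluo-8 signal, excitation 470-495, emission 515-575 nm · System – RD-HGA16 (CHO) cells co-expressing Gα16 and hTAAR1 · Incubation – 17-24 h seeding, 75 min 37 °C dye, 30 min RT · Compound dosing – 3 µM single concentration · Repeats – no replicates (n 1)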
Rce1 inhib: blocks yeast Ras-converting enzyme; yeast membranes, quenched prenylated peptide cleavage fluorescence; calls only; 0.27% of 290,000 active; Q03530; AID 2563;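 active = fall in fluorescence gain of 50% or more versus controls, with final raw signal at or below 3038400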
Target sequence (Q03530 whole entry, looked up): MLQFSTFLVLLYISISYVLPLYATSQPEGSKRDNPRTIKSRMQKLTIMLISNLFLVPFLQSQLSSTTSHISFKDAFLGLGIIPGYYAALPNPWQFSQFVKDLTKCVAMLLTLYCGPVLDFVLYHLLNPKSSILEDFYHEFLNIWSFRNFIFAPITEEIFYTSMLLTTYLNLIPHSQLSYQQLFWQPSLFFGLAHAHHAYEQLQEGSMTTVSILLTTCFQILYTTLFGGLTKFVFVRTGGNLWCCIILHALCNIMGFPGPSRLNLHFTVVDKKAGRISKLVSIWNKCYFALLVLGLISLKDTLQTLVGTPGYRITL
TAAR1 antagonist: antagonists of human TAAR1; Q96RJ0; CHO RD-HGA16 TAAR1, Fluo-8 calcium fluorescence, antagonist; inhibition, % at 3 µM; 1.5% of 360,000 active; AID 624466;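 active = inhibition above a per-plate cutoff, the mean inhibition of test compounds on that plate plus 3 SD, cut at about 49% in these data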
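Material: RD-HGA16 CHO cells with stable hTAAR1 and Gα16; Dosing: single nominal final test compound concentration of 3 µM; Schedule: seeding 17-24 h prior, 75-min 37 °C, 30-min RT dye loading; Detection: kinetic Fluo-8 calcium fluorescence measurement; Measure: % inhibition from peak post-agonist over basal fluorescence ratio; Benchmarks: vehicle and agonist controls.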
Platelet DG rel: modulates dense granule release in human platelets; human platelet-rich plasma, SFLLRN dense granule ATP release, luminescence; inhibition, %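 (compounds screened at 7.5 µM in platelet-rich plasma)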; 0.22% of 300,000 active; AID 1663;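 active = mean replicate score, as percent of positive control, at or above 50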
TAAR1 nonsel count: counter-screen for TAAR1 antagonists: nonselective antagonists | shares compounds with TAAR1 antagonist | inhibition, % at 3 µM | 77% of 2,400 active | AID 651780 | counterscreen cell line, calcium fluorescence, antagonist mode; in the data active = inhibition above about 22%;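 note: CHO-Ga16 host cells stimulated with ATP at an EC80 level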
TAAR1 antag conf: confirmation of human TAAR1 antagonists. shares compounds with TAAR1 antagonist. TAAR1-expressing cells, fluorescence antagonist read-out. inhibition, % at 3 µM. 40% of 2,400 active; in the data active = inhibition above about 49%;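 note: CHO-Ga16 host cells challenged with agonist PEA near its EC80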
Ga16 ag counter: counter-screen for TAAR1 antagonists: nonselective Ga16 agonists | shares compounds with TAAR1 antagonist | Ga16-expressing cells, calcium fluorescence, agonist counterscreen | activation, % at 3 µM | 18% of 2,400 active; in the data active = activation above about 12%
TAAR1 ag count: TAAR1 agonism, antagonist counter-screen; shares compounds with TAAR1 antagonist; hTAAR1 cell line, fluorescence activation, agonist mode; activation, % at 3 µM; 2% of 2,400 active; AID 651955; in the data active = activation above about 37%;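 note: CHO cells stably expressing TAAR1 with calcium dye readout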
A number is an active result; i = inactive; nt = no result given. Only some compounds are listed: those with a hit (about 2.6% of all), similar ones and a draw of the others.

SMILES | VLA-4 inh | TAAR1 agonist | Rce1 inhib | TAAR1 antagonist | Platelet DG rel | TAAR1 nonsel count | TAAR1 antag conf | Ga16 ag counter | TAAR1 ag count
Cc1cc(C)nc(NC(=NCCc2c[nH]c3ccccc23)NC(=O)c2ccco2)n1 | i | i | i | 67.8 | i | 28.3 | 53.5 | i | i
COc1ccc2cc(/C=C3\SC(=S)NC3=O)c(N3CCOCC3)nc2c1 | i | i | i | 53 | i | 36 | i | i | i
COc1ccc(-c2cn3c(C)c(C(=O)Nc4cccc(NC(C)=O)c4)sc3n2)cc1 | i | i | i | 50 | i | 27 | i | 13 | i
Cc1ccccc1N1CCN(C2CCCN(C(=O)c3cn4cccc(C)c4n3)C2)CC1 (stereo not drawn) | nt | i | i | 57 | i | 30 | i | i | i
COc1cc(/C=N/NC(=O)c2ccncc2)ccc1O | i | i | i | i | i | nt | nt | nt | nt
O=C(CCN1C(=O)/C(=C/c2cccs2)SC1=S)Nc1cccc(O)c1 | i | i | i | 72 | i | 47 | 60 | 16 | i
NC(=O)c1c(N)[nH]c(C(=O)c2ccccc2)c1-c1ccccc1 | nt | i | nt | i | nt | nt | nt | nt | nt
N#Cc1c(NC(=S)NC(=O)c2ccccc2)sc2c1CCN(CCc1ccccc1)C2 | i | nt | i | nt | i | nt | nt | nt | nt
NC(=O)C1CCN(c2ncnc3c2c(-c2ccccc2)cn3-c2ccccc2)CC1 | i | i | i | 64 | i | 25 | i | i | i
O=C(N/N=C/c1ccc(F)cc1)c1cccc(NC(=O)c2ccc(F)cc2)c1 | i | i | i | 69 | i | 38 | 66 | 13 | i
COc1ccc(/C=C2\CN(Cc3ccccc3)C/C(=C\c3ccc(OC)c(O)c3)C2=O)cc1O | i | i | i | 70.6 | i | 29.0 | 50.6 | i | i
OC(CCN1CC2CCC(CC2)C1)(Cc1ccccc1)c1ccco1 (stereo not drawn) | nt | i | nt | i | nt | nt | nt | nt | nt
O=C1CC(c2ccco2)CC2=C1C=Nc1ccccc1N2 (stereo not drawn) | i | i | i | i | i | nt | nt | nt | nt
COc1ccc(/C=N/NC(=O)c2cccc(NC(=O)c3ccc(Cl)cc3)c2)c(OC)c1 | i | i | i | 57 | i | 29 | i | i | i
O=C(COC(=O)c1c2c(nc3ccccc13)CCCC2)c1cccs1 | i | i | i | 53 | i | 26 | i | i | i
COc1ccc(CNC(=O)C(c2ccc(C)o2)N(Cc2cccs2)C(=O)Cc2cccs2)cc1 (stereo not drawn) | i | i | i | 87 | i | 42 | 68 | i | i
COc1cccc(CNCCc2c[nH]c3ccccc23)c1OCc1ccc(F)cc1 | i | i | i | i | i | nt | nt | nt | nt
CCOC(=O)c1nn(-c2ccccc2)c(-c2ccccc2)c1C(=O)c1ccccc1 | i | i | i | i | i | nt | nt | nt | nt
O=C(N/N=C/c1ccc(OC(=O)c2ccccc2Br)cc1)c1ccccn1 | i | i | i | 52.0 | i | 29.9 | i | i | i
CCC(NC(=O)c1cc(COc2ccc(OC)cc2Cl)on1)c1ccncc1 (stereo not drawn) | i | i | i | i | i | nt | nt | nt | nt
COc1ccc(-n2nc(C(=O)NCC(=O)Nc3cc(OC)c(OC)c(OC)c3)c3ccccc3c2=O)cc1 | i | i | i | 58 | i | 28 | 51 | i | i
Cc1nc(-c2cccc(NC(=O)c3ccc(Cl)c(S(=O)(=O)N4CCCC4)c3)c2)cs1 | nt | i | nt | 62 | nt | 26 | i | i | i
Cc1cccc(C)c1-c1ccc(CN2C(CC(C)C)C(=O)N(Cc3cn(CCO)nn3)CCS2(=O)=O)cc1 (stereo not drawn) | nt | i | nt | 90 | nt | 53 | 67 | 21 | i
CC1CN(C(=O)CCC(=O)N2CCN(c3cccc(C(F)(F)F)c3)CC2)c2ccccc2O1 (stereo not drawn) | i | i | i | i | i | nt | nt | nt | nt
CCN(C[C@H]1N[C@@](Cc2ccccc2)(C(=O)OC)[C@H]2C(=O)N(Cc3ccccc3)C(=O)[C@@H]12)C(=O)Nc1ccc(C)cc1 | i | i | nt | i | nt | nt | nt | nt | nt
SMILES | VLA-4 inh | TAAR1 agonist | Rce1 inhib | TAAR1 antagonist | Platelet DG rel | TAAR1 nonsel count | TAAR1 antag conf | Ga16 ag counter | TAAR1 ag count
COc1ccc(-c2ccc3c(n2)CCCN3S(=O)(=O)c2cccs2)cc1 | nt | i | nt | 80.5 | nt | 41.5 | 63.6 | i | i
O=C(OCn1ncc(Cl)c(Cl)c1=O)c1ccc(C(F)(F)F)cc1 | nt | i | i | 66.4 | i | 35.2 | i | i | i
COC(=O)Nc1sc2c(c1C(=O)NCc1ccco1)CCC2 | i | i | i | i | i | nt | nt | nt | nt
CC1CCCCC1NC(=O)c1ccc(-n2cncn2)cc1 (stereo not drawn) | i | i | nt | 93 | nt | i | i | i | i
O=C(CNC(=O)c1cccs1)OCc1c(F)cccc1Cl | i | i | i | i | i | nt | nt | nt | nt
Cc1nn(-c2ccccc2)c(C)c1NC(=O)COC(=O)CCCOc1ccccc1 | i | i | i | 57 | i | i | i | i | i
O=C(NCCN1CCOCC1)c1ccccc1N1C(=O)[C@@H]2Cc3c([nH]c4ccccc34)C(c3ccc(F)cc3)N2C1=O (stereo partly drawn) | i | i | i | 50 | i | i | i | i | i
CC(C)(C)OC(=O)C[C@@H]1C/C=C\C[C@@H](CC(=O)N[C@H](CO)Cc2ccccc2)C(=O)N2CCC[C@H]2COC1=O | i | i | nt | 67 | nt | 30 | 50 | 12 | i
COc1cccc(N2C(=O)CN(Cc3ccc(OC)c(OC)c3)C2=S)c1 | i | i | i | i | i | nt | nt | nt | nt
O=C(CCC(=O)Nc1ccc(F)cc1)N/N=C/c1ccc(Br)cc1 | i | i | i | 53 | i | i | i | i | i
CC(OC(=O)c1cnccn1)C(=O)Nc1nc(-c2cccc([N+](=O)[O-])c2)cs1 (stereo not drawn) | i | i | nt | 52 | nt | 24 | i | i | i
O=C(NC1CCCCCC1)C1CCC(=O)N(Cc2ccccc2F)C1 (stereo not drawn) | i | i | i | i | i | nt | nt | nt | nt
Nc1[nH]c(C(=O)c2ccccc2)c(-c2ccc(Cl)cc2)c1C(=O)c1c[nH]c2cc(F)ccc12 | nt | i | nt | i | nt | nt | nt | nt | nt
CCN=C1SC(C(=O)Nc2ccc(Cl)c(Cl)c2)CC(=O)N1CC (stereo not drawn) | i | i | nt | 80 | i | 44 | 66 | 13 | i
CC1=CC(C)(C)N(C(=O)c2ccccc2)c2ccccc21 | i | i | i | i | i | nt | nt | nt | nt
COc1ccc(NC(=O)CN(C)C(=O)c2cc(-c3ccc(Cl)cc3)nc3ccccc23)cc1 | i | i | i | 67 | i | 30 | i | i | i
FC(F)(F)c1nc(Sc2ncccc2C(F)(F)F)n[nH]1 | i | i | i | i | nt | nt | nt | nt | nt
COc1ccc(CNC(=O)Cc2cccs2)cc1 | i | nt | i | nt | i | nt | nt | nt | nt
COc1ccccc1Cc1c(-c2ccccc2)nc2c3ccccc3ccn12 | nt | i | nt | i | nt | nt | nt | nt | nt
